≈ marks a conversion by molar mass, not a printed value.
What was measured:
Acinetobacter baumannii [1] = experiment: Antibacterial activity against aminoglycoside-susceptible Acinetobacter baumannii by broth microdilution method; format: functional
[2] = tested on: Acinetobacter calcoaceticus; experiment: Antibacterial activity against aminoglycoside-resistant Acinetobacter calcoaceticus expressing AAC(6')-1 by broth microdilution method; format: functional
Summary of the method: (§1)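 Clinical aminoglycoside-resistant isolates were each carrying a single aminoglycoside-modifying enzyme. […] MICs were determined by CLSI broth microdilution.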

Pseudomonas aeruginosa [3] = experiment: Antibacterial activity against Pseudomonas aeruginosa expressing mexXY operon by broth microdilution method; format: functional
Summary of the method: (§2)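 MICs were measured by broth microdilution following CLSI guidance. The strains formed a 25-strain screening panel with diverse aminoglycoside resistance mechanisms. The panel included Gram-negative and S. aureus strains carrying key aminoglycoside-modifying enzymes, strains with altered permeability or efflux, and an armA ribosomal methyltransferase strain.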

Pseudomonas aeruginosa [4] = experiment: Antibacterial activity against Pseudomonas aeruginosa expressing ANT(4')-2 by broth microdilution method; format: functional; summary of the method: as §2
Pseudomonas aeruginosa [5] = experiment: Antibacterial activity against Pseudomonas aeruginosa expressing AAC(3)-1 by broth microdilution method; format: functional
Pseudomonas aeruginosa [6] = experiment: Antibacterial activity against Pseudomonas aeruginosa expressing AAC(6')-2 by broth microdilution method; format: functional
[7] = Antibacterial activity against indole positive Proteae by broth microdilution method; format: functional
Summary of the method: (§3)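 MICs were determined by CLSI broth microdilution against clinical isolate panels that included aminoglycoside-resistant isolates. […] MIC90 was derived per group and not calculated when n was <10. Imipenem, ceftobiprole, ciprofloxacin and tigecycline MICs were also determined for the resistant isolates.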

Acinetobacter sp. = experiment: Antibacterial activity against Acinetobacter spp. by broth microdilution method; format: functional; summary of the method: as §3
Klebsiella aerogenes = experiment: Antibacterial activity against aminoglycoside-resistant Enterobacter aerogenes expressing AAC(3)-2 by broth microdilution method; format: functional; summary of the method: as §1
Klebsiella oxytoca = experiment: Antibacterial activity against aminoglycoside-resistant Klebsiella oxytoca expressing AAC(3)-2 by broth microdilution method; format: functional; summary of the method: as §1
Serratia liquefaciens = experiment: Antibacterial activity against aminoglycoside-resistant Serratia liquefaciens expressing AAC(3)-2 by broth microdilution method; format: functional; summary of the method: as §1
Klebsiella pneumoniae [8] = experiment: Antibacterial activity against aminoglycoside-resistant Klebsiella pneumoniae expressing AAC(3)-4 by broth microdilution method; format: functional; summary of the method: as §1
Citrobacter freundii = experiment: Antibacterial activity against aminoglycoside-resistant Citrobacter freundii expressing AAC(6')-1 by broth microdilution method; format: functional; summary of the method: as §1
Enterobacter cloacae = experiment: Antibacterial activity against aminoglycoside-resistant Enterobacter cloacae expressing AAC(6')-1 by broth microdilution method; format: functional; summary of the method: as §1
Klebsiella pneumoniae [9] = experiment: Antibacterial activity against aminoglycoside-resistant Klebsiella pneumoniae expressing AAC(6')-1 by broth microdilution method; format: functional; summary of the method: as §1
Acinetobacter baumannii [10] = experiment: Antibacterial activity against aminoglycoside-resistant Acinetobacter baumannii expressing ANT(2'')-1 by broth microdilution method; format: functional; summary of the method: as §1
Klebsiella pneumoniae [11] = experiment: Antibacterial activity against Klebsiella pneumoniae ATCC 10031 by broth microdilution method; format: functional; summary of the method: as §2
Escherichia coli [12] = experiment: Antibacterial activity against aminoglycoside-resistant Escherichia coli expressing ANT(2'')-1 by broth microdilution method; format: functional; summary of the method: as §1
Escherichia coli [13] = experiment: Antibacterial activity against aminoglycoside-resistant Escherichia coli expressing ANT(3)-2 by broth microdilution method; format: functional; summary of the method: as §1
Escherichia coli [14] = experiment: Antibacterial activity against aminoglycoside-resistant Escherichia coli expressing armA methylase by broth microdilution method; format: functional; summary of the method: as §2
Staphylococcus aureus = experiment: microbe, parasite or virus in culture; conditions: ATCC 29213
Providencia stuartii = experiment: Antibacterial activity against aminoglycoside-resistant Providencia stuartii expressing AAC(2')-1 by broth microdilution method
Escherichia coli [15] = experiment: Antibacterial activity against aminoglycoside-resistant Escherichia coli expressing AAC(3)-2 by broth microdilution method

Compound | MIC (Acinetobacter baumannii [1]) | MIC [2] | MIC (Pseudomonas aeruginosa [3]) | MIC (Pseudomonas aeruginosa [4]) | MIC (Pseudomonas aeruginosa [5]) | MIC (Pseudomonas aeruginosa [6]) | MIC50 [7] | MIC50 (Acinetobacter sp.) | MIC90 (Acinetobacter sp.) | MIC (Klebsiella aerogenes) | MIC (Klebsiella oxytoca) | MIC (Serratia liquefaciens) | MIC (Klebsiella pneumoniae [8]) | MIC (Citrobacter freundii) | MIC (Enterobacter cloacae) | MIC (Klebsiella pneumoniae [9]) | MIC (Acinetobacter baumannii [10]) | MIC (Klebsiella pneumoniae [11]) | MIC (Escherichia coli [12]) | MIC (Escherichia coli [14]) | also measured
CN[C@@H]1[C@@H](O)[C@@H](O[C@@H]2[C@@H](O)[C@H](O[C@H]3OC(CNCCO)=CC[C@H]3N)[C@@H](N)C[C@H]2NC(=O)[C@@H](O)CCN)OC[C@]1(C)O [PLAZOMICIN] | 4 µg/mL (≈ 6.75 µM) | 2 µg/mL (≈ 3.37 µM) | 8 µg/mL (≈ 13.5 µM) | 4 µg/mL (≈ 6.75 µM) | 8 µg/mL (≈ 13.5 µM) | 2 µg/mL (≈ 3.37 µM) | 8 µg/mL (≈ 13.5 µM) | 16 µg/mL (≈ 27 µM) | 32 µg/mL (≈ 54 µM) | 1 µg/mL (≈ 1.69 µM) | 1 µg/mL (≈ 1.69 µM) | 1 µg/mL (≈ 1.69 µM) | 1 µg/mL (≈ 1.69 µM) | 1 µg/mL (≈ 1.69 µM) | 1 µg/mL (≈ 1.69 µM) | 1 µg/mL (≈ 1.69 µM) | 2 µg/mL (≈ 3.37 µM) | 0.25 µg/mL (≈ 0.422 µM) | 1 µg/mL (≈ 1.69 µM) | > 64 µg/mL | MIC (Escherichia coli [13]): 2 µg/mL (≈ 3.37 µM); MIC (Staphylococcus aureus): 1 µg/mL (≈ 1.69 µM); MIC (Providencia stuartii): > 64 µg/mL
NCC[C@H](O)C(=O)N[C@@H]1C[C@H](N)[C@@H](O[C@H]2O[C@H](CN)[C@@H](O)[C@H](O)[C@H]2O)[C@H](O)[C@H]1O[C@H]1O[C@H](CO)[C@@H](O)[C@H](N)[C@H]1O [AMIKACIN] | 2 µg/mL (≈ 3.42 µM) | 32 µg/mL (≈ 54.6 µM) | 4 µg/mL (≈ 6.83 µM) | 32 µg/mL (≈ 54.6 µM) | 4 µg/mL (≈ 6.83 µM) | 4 µg/mL (≈ 6.83 µM) | 8 µg/mL (≈ 13.7 µM) | > 64 µg/mL | > 64 µg/mL | 4 µg/mL (≈ 6.83 µM) | 4 µg/mL (≈ 6.83 µM) | 4 µg/mL (≈ 6.83 µM) | 2 µg/mL (≈ 3.42 µM) | 30 µg/mL (≈ 51.2 µM) | 30 µg/mL (≈ 51.2 µM) | 30 µg/mL (≈ 51.2 µM) | 16 µg/mL (≈ 27.3 µM) | 0.5 µg/mL (≈ 0.854 µM) | 4 µg/mL (≈ 6.83 µM) | > 64 µg/mL | MIC (Staphylococcus aureus): 4 µg/mL (≈ 6.83 µM); MIC (Escherichia coli [15]): 4 µg/mL (≈ 6.83 µM); MIC (Providencia stuartii): 8 µg/mL (≈ 13.7 µM)
